Test results reported in ChEMBL document CHEMBL1125500 (J Med Chem, 1992).

Columns and labels:
[1] = molecular target: T1, Lanosterol 14-alpha demethylase (Rattus norvegicus, UniProt Q64654); experiment: Inhibition of lanosterol 14 alpha-demethylase cytochrome P450 51A
T1 sequence (Q64654 whole entry): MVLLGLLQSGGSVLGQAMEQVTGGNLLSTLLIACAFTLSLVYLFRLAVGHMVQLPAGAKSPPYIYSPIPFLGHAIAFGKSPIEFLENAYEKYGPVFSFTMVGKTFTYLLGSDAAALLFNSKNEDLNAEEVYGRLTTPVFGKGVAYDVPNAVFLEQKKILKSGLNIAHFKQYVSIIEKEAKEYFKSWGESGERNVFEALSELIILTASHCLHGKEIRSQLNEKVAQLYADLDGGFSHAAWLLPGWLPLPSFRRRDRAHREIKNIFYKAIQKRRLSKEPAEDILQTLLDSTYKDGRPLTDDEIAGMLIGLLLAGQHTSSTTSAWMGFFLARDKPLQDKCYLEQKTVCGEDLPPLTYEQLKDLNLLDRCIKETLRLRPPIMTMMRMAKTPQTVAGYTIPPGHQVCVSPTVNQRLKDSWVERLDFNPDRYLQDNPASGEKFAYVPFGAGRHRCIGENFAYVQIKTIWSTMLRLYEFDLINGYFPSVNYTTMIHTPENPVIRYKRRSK
Summary of the method: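 Liver microsomes from cholestyramine-treated male rats. Buffer was potassium phosphate pH 7.0 with DTT, EDTA, MgCl2, 0.005% Tween-20, 20% glycerol, 5 mM glucose 6-phosphate and G6P dehydrogenase. […] Reaction was started with NADPH, run 30 min at 37 °C and stopped with TCA. Tritiated water-soluble products were separated on Bond-Elut and counted by scintillation in duplicate.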

[2] = Inhibition of Steroid 17-alpha-hydroxylase/17,20 lyase cytochrome P450 17A1; design: species or system Sus scrofa
[3] = Inhibition of cytochrome P450 progesterone 16-alpha hydroxylase; assay type: ADME, Rattus norvegicus
[4] = Inhibition of lauric acid hydroxylase cytochrome P450 4A; design: species or system Rattus norvegicus
Summary of the method: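 Microsomal protein (0.05 mg/mL) with [14C]lauric acid (10 nmol, 6 mCi/mmol), potassium phosphate pH 7.4, MgCl2, EDTA, glucose 6-phosphate, glucose-6-phosphate dehydrogenase (2 units) and NADPH, in 1 mL. Ran 10 min at 37 °C and was stopped with CH2Cl2. Products were resolved by reverse-phase HPLC on a MeCN gradient with radioflow detection.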

[5] = molecular target: Cholesterol side-chain cleavage enzyme, mitochondrial (Bos taurus) (UniProt P00189); experiment: Inhibition of cholesterol side chain cleavage cytochrome P450
Chain of Cholesterol side-chain cleavage enzyme, mitochondrial (Bos taurus) (P00189 whole entry, looked up): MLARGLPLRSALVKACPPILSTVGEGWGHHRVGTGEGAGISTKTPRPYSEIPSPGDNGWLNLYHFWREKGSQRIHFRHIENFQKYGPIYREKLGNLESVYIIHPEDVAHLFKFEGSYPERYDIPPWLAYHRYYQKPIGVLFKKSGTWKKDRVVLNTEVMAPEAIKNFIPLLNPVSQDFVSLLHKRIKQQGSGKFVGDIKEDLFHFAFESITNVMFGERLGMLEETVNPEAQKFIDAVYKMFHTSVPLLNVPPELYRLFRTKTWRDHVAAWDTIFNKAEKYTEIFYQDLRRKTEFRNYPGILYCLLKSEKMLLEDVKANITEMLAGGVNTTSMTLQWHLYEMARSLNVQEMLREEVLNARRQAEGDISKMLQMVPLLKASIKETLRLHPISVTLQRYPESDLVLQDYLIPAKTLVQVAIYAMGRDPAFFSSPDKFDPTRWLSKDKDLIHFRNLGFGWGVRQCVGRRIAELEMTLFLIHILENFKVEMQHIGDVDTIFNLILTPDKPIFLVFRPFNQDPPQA

Cytochrome P450 2A2 = Cytochrome P450 2A2 (Rattus norvegicus, UniProt P15149); experiment: Inhibition of cytochrome P450 progesterone 15-alpha hydroxylase; assay type: ADME
Chain of Cytochrome P450 2A2 (P15149 whole entry): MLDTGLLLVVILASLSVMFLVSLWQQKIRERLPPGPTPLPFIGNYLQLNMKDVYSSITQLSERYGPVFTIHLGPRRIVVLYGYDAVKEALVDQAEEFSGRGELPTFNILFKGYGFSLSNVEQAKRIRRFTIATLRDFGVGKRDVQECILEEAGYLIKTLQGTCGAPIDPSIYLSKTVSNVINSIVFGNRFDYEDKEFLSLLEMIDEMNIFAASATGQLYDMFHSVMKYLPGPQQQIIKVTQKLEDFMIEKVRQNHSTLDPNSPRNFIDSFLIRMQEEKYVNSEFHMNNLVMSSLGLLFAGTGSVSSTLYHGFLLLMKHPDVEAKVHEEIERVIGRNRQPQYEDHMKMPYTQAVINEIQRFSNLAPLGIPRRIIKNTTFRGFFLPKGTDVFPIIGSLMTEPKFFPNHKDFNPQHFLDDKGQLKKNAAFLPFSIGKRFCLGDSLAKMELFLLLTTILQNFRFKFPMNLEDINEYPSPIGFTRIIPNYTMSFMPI

| Structure (SMILES) | IC50 [1] [µM] | IC50 [2] [µM] | IC50 [3] [µM] | IC50 [4] [µM] | IC50 [5] [µM] | IC50 (Cytochrome P450 2A2) [µM] |
| --- | --- | --- | --- | --- | --- | --- |
| CC(=O)N1CCN(c2ccc(OC[C@H]3CO[C@@](Cn4ccnc4)(c4ccc(Cl)cc4Cl)O3)cc2)CC1 | 1.6 | 0.589 | 37.9 | > 100 | 2.95 | 1.08 |
| CC(=O)N1CCN(c2ccc(OC[C@@H]3CO[C@](Cn4ccnc4)(c4ccc(Cl)cc4Cl)O3)cc2)CC1 | 1.37 |  | 32.3 | > 100 | 3.92 | 0.728 |
| CC(=O)N1CCN(c2ccc(OCC3COC(Cn4ccnc4)(c4ccc(Cl)cc4Cl)O3)cc2)CC1 (stereo in doubt; 2) [KETOCONAZOLE] | 0.047 | 0.05 | 83.9 |  | 1.24 | 0.543 |
| CC(=O)N1CCN(c2ccc(OCC3COC(Cn4ccnc4)(c4ccc(Cl)cc4Cl)O3)cc2)CC1 (stereo in doubt; 4) [KETOCONAZOLE] | 0.119 | 2.38 | 69.3 | > 100 | 5.4 | 0.369 |
